Test results: ChEMBL document CHEMBL5724801, “EUbOPEN Chemogenomics Library - Multiplex” (2024)
Values joined by “and” are separate entries in the source; they are usually repeats but may differ in a detail not shown here. Identical values can stand only once.

Test system: Fibroblast
Assay: Multiplex assay against human fibroblast
Type: toxicity, cell-based
Outline: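 At seeding, live cells were stained with Hoechst33342, BioTracker Green Microtubule Cytoskeleton Dye, MitoTracker Red and Annexin V Alexa Fluor 680. After compound addition they were imaged on a CQ1 microscope at 37°C and 5% CO2, and CellPathfinder machine-learning gating sorted them into Hoechst high-intensity objects or normal cells, with normal cells further split into healthy, pyknosed or fragmented nuclei and pyknosed cells into mitotic or apoptotic. Tubulin, mitochondrial-mass and membrane-permeability phenotypes are given as per cents of cells with healthy nuclei.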

[1] = 12 h, 1 µM, compound concentration 1 uM
[2] = 12 h, 10 µM, compound concentration 10 uM
[3] = 24 h, 1 µM, compound concentration 1 uM
[4] = 24 h, 10 µM, compound concentration 10 uM
[5] = 48 h, 1 µM, compound concentration 1 uM
[6] = 48 h, 10 µM, compound concentration 10 uM

## COc1cc(/C=C(\C#N)C(=O)Nc2nnc(C(F)(F)F)s2)ccc1OCc1ccc(C(F)(F)F)cc1C(F)(F)F
[1]
  Population Healthy Nuclei (%): 58.16% and 84.16%
  Population Hoechst High Intensity Objects (%): 0%
  Population Membrane Permeable-Phenotype (%): 2.63% and 2.94%
  Population Mitochondria Different-Phenotype (%): 3.51% and 3.53%
  Population Mitotic Cells (%): 97.5% and 65%
  Population Normal (%): 100%
  Population Pyknosed Nuclei (%): 20.41% and 9.9%
  Population Tubulin-Different-Phenotype (%): 14.04% and 8.24%
  Total Cell Count: 196 and 202
[2]
  Population Apoptotic (%): 13.04% and 12.12%
  Population Fragmented Nuclei (%): 7.14% and 5.21%
  Population Healthy Nuclei (%): 67.58% and 79.15%
  Population Hoechst High Intensity Objects (%): 0%
  Population Membrane Permeable-Phenotype (%): 4.07% and 1.2%
  Population Mitochondria Different-Phenotype (%): 8.13% and 4.79%
  Population Mitotic Cells (%): 86.96% and 87.88%
  Population Normal (%): 100%
  Population Pyknosed Nuclei (%): 25.27% and 15.64%
  Population Tubulin-Different-Phenotype (%): 7.32% and 18.56%
  Total Cell Count: 182 and 211
[3]
  Population Apoptotic (%): 9.09% and 25%
  Population Fragmented Nuclei (%): 17.05% and 6.05%
  Population Healthy Nuclei (%): 67.74% and 86.51%
  Population Hoechst High Intensity Objects (%): 0%
  Population Membrane Permeable-Phenotype (%): 5.44% and 3.23%
  Population Mitochondria Different-Phenotype (%): 4.76% and 1.61%
  Population Mitotic Cells (%): 90.91% and 75%
  Population Normal (%): 100%
  Population Pyknosed Nuclei (%): 15.21% and 7.44%
  Population Tubulin-Different-Phenotype (%): 14.97% and 9.14%
  Total Cell Count: 217 and 215
[4]
  Population Apoptotic (%): 9.09% and 23.53%
  Population Fragmented Nuclei (%): 4.46% and 6.64%
  Population Healthy Nuclei (%): 79.21% and 85.31%
  Population Hoechst High Intensity Objects (%): 0%
  Population Membrane Permeable-Phenotype (%): 3.75% and 3.33%
  Population Mitochondria Different-Phenotype (%): 7.5% and 5%
  Population Mitotic Cells (%): 90.91% and 76.47%
  Population Normal (%): 100%
  Population Pyknosed Nuclei (%): 16.34% and 8.06%
  Population Tubulin-Different-Phenotype (%): 10% and 18.89%
  Total Cell Count: 202 and 211
[5]
  Population Apoptotic (%): 33.33% and 37.5%
  Population Fragmented Nuclei (%): 14.56% and 6.01%
  Population Healthy Nuclei (%): 78.54% and 90.56%
  Population Hoechst High Intensity Objects (%): 0%
  Population Membrane Permeable-Phenotype (%): 2.93% and 0.95%
  Population Mitochondria Different-Phenotype (%): 8.29% and 2.37%
  Population Mitotic Cells (%): 66.67% and 62.5%
  Population Normal (%): 100%
  Population Pyknosed Nuclei (%): 6.9% and 3.43%
  Population Tubulin-Different-Phenotype (%): 6.83% and 10.43%
  Total Cell Count: 261 and 233
[6]
  Population Fragmented Nuclei (%): 7.11% and 8.56%
  Population Healthy Nuclei (%): 90.05% and 88.74%
  Population Hoechst High Intensity Objects (%): 0%
  Population Membrane Permeable-Phenotype (%): 1.05% and 2.03%
  Population Mitochondria Different-Phenotype (%): 10.53% and 2.54%
  Population Mitotic Cells (%): 100% and 50%
  Population Normal (%): 100%
  Population Pyknosed Nuclei (%): 2.84% and 2.7%
  Total Cell Count: 211 and 222

## N#Cc1ccnc(Nc2cc(C3CCN(C4COC4)CC3)cc(N3CCC(F)(F)C3)n2)c1
[1]
  Population Apoptotic (%): 14.12% and 22.64%
  Population Fragmented Nuclei (%): 18.52% and 8.85%
  Population Healthy Nuclei (%): 42.13% and 67.7%
  Population Hoechst High Intensity Objects (%): 0%
  Population Membrane Permeable-Phenotype (%): 3.3% and 2.61%
  Population Mitochondria Different-Phenotype (%): 16.48% and 9.8%
  Population Mitotic Cells (%): 85.88% and 77.36%
  Population Normal (%): 100%
  Population Pyknosed Nuclei (%): 39.35% and 23.45%
  Population Tubulin-Different-Phenotype (%): 31.87% and 33.33%
  Total Cell Count: 216 and 226
[2]
  Population Apoptotic (%): 60.19% and 71.72%
  Population Fragmented Nuclei (%): 13.02% and 15.68%
  Population Healthy Nuclei (%): 36.74% and 30.81%
  Population Hoechst High Intensity Objects (%): 0% and 0.54%
  Population Mitochondria Different-Phenotype (%): 35.44% and 45.61%
  Population Mitotic Cells (%): 39.81% and 28.28%
  Population Normal (%): 100% and 99.46%
  Population Pyknosed Nuclei (%): 50.23% and 53.51%
  Population Tubulin-Different-Phenotype (%): 45.57% and 73.68%
  Total Cell Count: 215 and 186
[3]
  Population Apoptotic (%): 7.81% and 14%
  Population Fragmented Nuclei (%): 19.58% and 9.81%
  Population Healthy Nuclei (%): 53.75% and 66.82%
  Population Hoechst High Intensity Objects (%): 0%
  Population Membrane Permeable-Phenotype (%): 5.43% and 4.2%
  Population Mitochondria Different-Phenotype (%): 19.38% and 23.08%
  Population Mitotic Cells (%): 92.19% and 86%
  Population Normal (%): 100%
  Population Pyknosed Nuclei (%): 26.67% and 23.36%
  Population Tubulin-Different-Phenotype (%): 29.46% and 47.55%
  Total Cell Count: 240 and 214
[4]
  Population Apoptotic (%): 58.59% and 84.62%
  Population Fragmented Nuclei (%): 13.17% and 9.55%
  Population Healthy Nuclei (%): 38.54% and 39.33%
  Population Hoechst High Intensity Objects (%): 0% and 0.56%
  Population Membrane Permeable-Phenotype (%): 10.13% and 20%
  Population Mitochondria Different-Phenotype (%): 32.91% and 55.71%
  Population Mitotic Cells (%): 41.41% and 15.38%
  Population Normal (%): 100% and 99.44%
  Population Pyknosed Nuclei (%): 48.29% and 51.12%
  Population Tubulin-Different-Phenotype (%): 37.97% and 78.57%
  Total Cell Count: 205 and 179
[5]
  Population Fragmented Nuclei (%): 19.03% and 11.35%
  Population Healthy Nuclei (%): 63.97% and 74.24%
  Population Hoechst High Intensity Objects (%): 0%
  Population Membrane Permeable-Phenotype (%): 2.53% and 2.94%
  Population Mitochondria Different-Phenotype (%): 21.52% and 11.18%
  Population Mitotic Cells (%): 92.86% and 57.58%
  Population Normal (%): 100%
  Population Pyknosed Nuclei (%): 17% and 14.41%
  Population Tubulin-Different-Phenotype (%): 32.91% and 54.12%
  Total Cell Count: 247 and 229
[6]
  Population Apoptotic (%): 59.57% and 79.01%
  Population Fragmented Nuclei (%): 13% and 11.52%
  Population Healthy Nuclei (%): 44.84% and 46.07%
  Population Hoechst High Intensity Objects (%): 0% and 0.52%
  Population Membrane Permeable-Phenotype (%): 7% and 15.91%
  Population Mitochondria Different-Phenotype (%): 36% and 20.45%
  Population Mitotic Cells (%): 40.43% and 20.99%
  Population Normal (%): 100% and 99.48%
  Population Pyknosed Nuclei (%): 42.15% and 42.41%
  Population Tubulin-Different-Phenotype (%): 37% and 56.82%
  Total Cell Count: 223 and 192

## O=C(Nc1cc(C(F)(F)F)ccc1N1CCCCC1)c1ccncc1
[1]
  Population Fragmented Nuclei (%): 13.9% and 8.06%
  Population Healthy Nuclei (%): 57.22% and 74.41%
  Population Hoechst High Intensity Objects (%): 0%
  Population Membrane Permeable-Phenotype (%): 1.87% and 1.91%
  Population Mitochondria Different-Phenotype (%): 6.54% and 10.83%
  Population Mitotic Cells (%): 92.59% and 75.68%
  Population Normal (%): 100%
  Population Pyknosed Nuclei (%): 28.88% and 17.54%
  Population Tubulin-Different-Phenotype (%): 13.08% and 22.93%
  Total Cell Count: 187 and 211
[2]
  Population Apoptotic (%): 17.46% and 11.48%
  Population Fragmented Nuclei (%): 7.6% and 3.1%
  Population Healthy Nuclei (%): 55.56% and 69.91%
  Population Hoechst High Intensity Objects (%): 0%
  Population Membrane Permeable-Phenotype (%): 9.47% and 6.96%
  Population Mitochondria Different-Phenotype (%): 26.32% and 21.52%
  Population Mitotic Cells (%): 82.54% and 88.52%
  Population Normal (%): 100%
  Population Pyknosed Nuclei (%): 36.84% and 26.99%
  Population Tubulin-Different-Phenotype (%): 35.79% and 71.52%
  Total Cell Count: 171 and 226
[3]
  Population Apoptotic (%): 11.76% and 28.57%
  Population Fragmented Nuclei (%): 9.18% and 7.73%
  Population Healthy Nuclei (%): 74.4% and 82.13%
  Population Hoechst High Intensity Objects (%): 0%
  Population Membrane Permeable-Phenotype (%): 4.55% and 4.12%
  Population Mitochondria Different-Phenotype (%): 4.55% and 8.82%
  Population Mitotic Cells (%): 88.24% and 71.43%
  Population Normal (%): 100%
  Population Pyknosed Nuclei (%): 16.43% and 10.14%
  Population Tubulin-Different-Phenotype (%): 16.23% and 21.76%
  Total Cell Count: 207
[4]
  Population Apoptotic (%): 20.83% and 16.98%
  Population Fragmented Nuclei (%): 6.81% and 3.07%
  Population Healthy Nuclei (%): 68.06% and 73.68%
  Population Hoechst High Intensity Objects (%): 0%
  Population Membrane Permeable-Phenotype (%): 5.38% and 5.95%
  Population Mitochondria Different-Phenotype (%): 30.77% and 20.24%
  Population Mitotic Cells (%): 79.17% and 83.02%
  Population Normal (%): 100%
  Population Pyknosed Nuclei (%): 25.13% and 23.25%
  Population Tubulin-Different-Phenotype (%): 53.08% and 70.24%
  Total Cell Count: 191 and 228
[5]
  Population Apoptotic (%): 11.11% and 10%
  Population Fragmented Nuclei (%): 14.08% and 11%
  Population Healthy Nuclei (%): 81.69% and 84.21%
  Population Hoechst High Intensity Objects (%): 0%
  Population Membrane Permeable-Phenotype (%): 1.72% and 2.84%
  Population Mitochondria Different-Phenotype (%): 8.62% and 5.11%
  Population Mitotic Cells (%): 88.89% and 90%
  Population Normal (%): 100%
  Population Pyknosed Nuclei (%): 4.23% and 4.78%
  Total Cell Count: 213 and 209
[6]
  Population Fragmented Nuclei (%): 9.23% and 2.62%
  Population Healthy Nuclei (%): 81.54% and 82.97%
  Population Hoechst High Intensity Objects (%): 0%
  Population Membrane Permeable-Phenotype (%): 0% and 7.37%
  Population Mitochondria Different-Phenotype (%): 17.61% and 13.68%
  Population Mitotic Cells (%): 61.11% and 90.91%
  Population Normal (%): 100%
  Population Pyknosed Nuclei (%): 9.23% and 14.41%
  Population Tubulin-Different-Phenotype (%): 31.45% and 73.68%
  Total Cell Count: 195 and 229
